# Source: article PMC11393732 (RSC Medicinal Chemistry, 2024)
# Assays:
# [1] = system: ALDH^High-HCP-1 CSC-derived tumors; assay: In vivo tumor growth, ALDH^High-HCP-1 CSC xenograft; parameters: species or system mice
# Procedure, shortened: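 NSG mice in 5 groups of 5. FACS-sorted ALDHHigh HCP-1 cells (2500 in Matrigel) injected subcutaneously into both flanks. Test compound given IP at 3, 10 or 35 mg kg−1, or IOX1 at 10 mg kg−1, in PBS/Kolliphor EL vehicle; controls got vehicle; 16 days. Body weight taken every other day, tumour volume on days 9, 13–16, tumour weight at sacrifice.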
# HCP-1 cells = assay: Clonogenic assay HCP-1; assay type: cell-based, human; details: HCP-1, 2 weeks
# Procedure, shortened: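 Cells kept in DMEM with 10% FBS and 1% pen–strep, seeded at 500 cells/well and dosed with test compound once attached. Medium refreshed every 3 days for 2 weeks. Colonies stained with 0.5% crystal violet and photographed. ED50 obtained by image analysis.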
# hERG potassium channel = hERG potassium channel (Homo sapiens, UniProt Q12809); assay: hERG automated patch-clamp assay; assay type: cell-based
# Sequence of hERG potassium channel (Q12809 whole entry): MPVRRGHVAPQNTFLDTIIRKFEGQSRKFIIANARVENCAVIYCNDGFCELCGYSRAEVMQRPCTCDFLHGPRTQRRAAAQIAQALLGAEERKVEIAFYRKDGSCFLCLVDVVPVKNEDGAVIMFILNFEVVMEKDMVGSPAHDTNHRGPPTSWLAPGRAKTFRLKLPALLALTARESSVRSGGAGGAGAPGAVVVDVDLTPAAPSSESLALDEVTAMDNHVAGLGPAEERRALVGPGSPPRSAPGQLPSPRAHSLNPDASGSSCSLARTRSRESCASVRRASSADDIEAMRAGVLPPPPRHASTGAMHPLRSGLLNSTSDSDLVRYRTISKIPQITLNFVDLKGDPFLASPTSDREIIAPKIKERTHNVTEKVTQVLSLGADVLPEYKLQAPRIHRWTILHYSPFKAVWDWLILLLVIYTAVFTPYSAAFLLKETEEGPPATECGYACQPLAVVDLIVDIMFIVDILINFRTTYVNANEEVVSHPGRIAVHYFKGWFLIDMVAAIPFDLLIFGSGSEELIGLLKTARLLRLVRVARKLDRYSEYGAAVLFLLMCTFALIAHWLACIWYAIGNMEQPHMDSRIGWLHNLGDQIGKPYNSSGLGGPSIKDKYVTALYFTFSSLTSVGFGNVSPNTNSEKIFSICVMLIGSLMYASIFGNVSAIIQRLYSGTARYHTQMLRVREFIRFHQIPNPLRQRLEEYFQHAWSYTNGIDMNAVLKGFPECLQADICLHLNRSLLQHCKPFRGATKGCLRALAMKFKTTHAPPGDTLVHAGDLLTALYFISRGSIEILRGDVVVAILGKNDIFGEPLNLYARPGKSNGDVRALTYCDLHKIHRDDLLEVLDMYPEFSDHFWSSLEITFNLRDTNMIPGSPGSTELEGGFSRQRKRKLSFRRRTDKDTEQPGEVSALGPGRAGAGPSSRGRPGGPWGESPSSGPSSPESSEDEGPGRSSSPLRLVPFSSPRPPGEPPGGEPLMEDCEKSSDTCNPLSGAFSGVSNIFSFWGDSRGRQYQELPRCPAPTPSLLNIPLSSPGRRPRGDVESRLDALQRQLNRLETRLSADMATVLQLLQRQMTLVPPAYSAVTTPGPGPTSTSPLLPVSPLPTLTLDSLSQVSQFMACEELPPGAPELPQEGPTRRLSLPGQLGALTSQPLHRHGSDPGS
# Procedure, shortened: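 hERG-expressing CHO-K1 cells were plated at least 24 h beforehand and recorded by whole-cell patch clamp at about RT with 0.1% Pluronic F-68. Holding −80 mV; 500 ms step to −40 mV for leak subtraction; 500 ms step to +40 mV, then 100 ms ramp to −80 mV for tail current, every 8 s. Block = mean tail amplitude over the last 15 s with test compound ÷ control.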
# [2] = Hepatic metabolism S9 fraction incubation, human
# [3] = system: Wnt target genes in SW480 cells; assay: RT-qPCR of Wnt target gene expression in SW480; assay type: cell-based, human
# Procedure, shortened: (§1)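 Cells in 6-well plates exposed to test compound for 16 h. Total RNA extracted; 1 μg reverse-transcribed with M-MuLV and random hexamers. SYBR Green qPCR for the named genes, quantified by 2ΔΔct against tubulin. Mean ± SD; unpaired two-tailed Student's t-test.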
# KDM3A = target: T1, KDM3A (Homo sapiens, UniProt Q9Y4C1); assay: Western blot KDM3A degradation in HCP-1 cells; assay type: cell-based
# T1 sequence (Q9Y4C1 1-1321): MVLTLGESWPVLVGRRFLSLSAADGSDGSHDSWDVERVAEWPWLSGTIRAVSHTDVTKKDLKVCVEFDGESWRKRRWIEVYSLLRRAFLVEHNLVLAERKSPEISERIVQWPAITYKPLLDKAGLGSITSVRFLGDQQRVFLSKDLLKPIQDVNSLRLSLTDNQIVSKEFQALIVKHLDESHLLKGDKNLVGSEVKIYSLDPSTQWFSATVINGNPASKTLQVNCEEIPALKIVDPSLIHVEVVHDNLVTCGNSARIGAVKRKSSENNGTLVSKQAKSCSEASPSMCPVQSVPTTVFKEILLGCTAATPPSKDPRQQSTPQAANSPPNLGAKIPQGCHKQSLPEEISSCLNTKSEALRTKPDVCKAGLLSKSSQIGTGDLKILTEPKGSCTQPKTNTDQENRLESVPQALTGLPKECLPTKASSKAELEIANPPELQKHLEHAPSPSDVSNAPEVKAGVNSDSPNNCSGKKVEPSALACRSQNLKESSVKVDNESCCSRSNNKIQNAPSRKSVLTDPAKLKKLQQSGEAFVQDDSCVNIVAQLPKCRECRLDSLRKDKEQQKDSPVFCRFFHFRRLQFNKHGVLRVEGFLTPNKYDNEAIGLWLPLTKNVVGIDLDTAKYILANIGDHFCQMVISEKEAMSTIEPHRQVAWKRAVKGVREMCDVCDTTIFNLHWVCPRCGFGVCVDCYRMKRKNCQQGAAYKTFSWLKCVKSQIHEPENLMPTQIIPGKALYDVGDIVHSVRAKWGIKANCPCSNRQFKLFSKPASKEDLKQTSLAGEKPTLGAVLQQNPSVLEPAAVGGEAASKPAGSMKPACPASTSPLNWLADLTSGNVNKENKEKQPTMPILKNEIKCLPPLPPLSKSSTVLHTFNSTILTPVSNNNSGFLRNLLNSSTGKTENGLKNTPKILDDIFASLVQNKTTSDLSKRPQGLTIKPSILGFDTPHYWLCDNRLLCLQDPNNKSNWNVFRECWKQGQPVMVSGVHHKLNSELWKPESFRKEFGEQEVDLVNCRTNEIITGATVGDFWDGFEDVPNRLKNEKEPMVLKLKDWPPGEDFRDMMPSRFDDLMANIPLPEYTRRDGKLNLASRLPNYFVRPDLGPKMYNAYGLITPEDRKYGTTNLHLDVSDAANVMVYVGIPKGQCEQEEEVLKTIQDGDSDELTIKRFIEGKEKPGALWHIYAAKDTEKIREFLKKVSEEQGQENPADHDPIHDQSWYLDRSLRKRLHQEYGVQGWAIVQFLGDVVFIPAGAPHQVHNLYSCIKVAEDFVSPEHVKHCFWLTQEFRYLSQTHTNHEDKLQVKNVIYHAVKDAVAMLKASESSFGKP
# KDM3B [4] = target: T2, KDM3B (Homo sapiens, UniProt Q7LBC6); assay: Western blot KDM3B degradation in SW480 cells; assay type: cell-based
# T2 sequence (Q7LBC6 whole entry): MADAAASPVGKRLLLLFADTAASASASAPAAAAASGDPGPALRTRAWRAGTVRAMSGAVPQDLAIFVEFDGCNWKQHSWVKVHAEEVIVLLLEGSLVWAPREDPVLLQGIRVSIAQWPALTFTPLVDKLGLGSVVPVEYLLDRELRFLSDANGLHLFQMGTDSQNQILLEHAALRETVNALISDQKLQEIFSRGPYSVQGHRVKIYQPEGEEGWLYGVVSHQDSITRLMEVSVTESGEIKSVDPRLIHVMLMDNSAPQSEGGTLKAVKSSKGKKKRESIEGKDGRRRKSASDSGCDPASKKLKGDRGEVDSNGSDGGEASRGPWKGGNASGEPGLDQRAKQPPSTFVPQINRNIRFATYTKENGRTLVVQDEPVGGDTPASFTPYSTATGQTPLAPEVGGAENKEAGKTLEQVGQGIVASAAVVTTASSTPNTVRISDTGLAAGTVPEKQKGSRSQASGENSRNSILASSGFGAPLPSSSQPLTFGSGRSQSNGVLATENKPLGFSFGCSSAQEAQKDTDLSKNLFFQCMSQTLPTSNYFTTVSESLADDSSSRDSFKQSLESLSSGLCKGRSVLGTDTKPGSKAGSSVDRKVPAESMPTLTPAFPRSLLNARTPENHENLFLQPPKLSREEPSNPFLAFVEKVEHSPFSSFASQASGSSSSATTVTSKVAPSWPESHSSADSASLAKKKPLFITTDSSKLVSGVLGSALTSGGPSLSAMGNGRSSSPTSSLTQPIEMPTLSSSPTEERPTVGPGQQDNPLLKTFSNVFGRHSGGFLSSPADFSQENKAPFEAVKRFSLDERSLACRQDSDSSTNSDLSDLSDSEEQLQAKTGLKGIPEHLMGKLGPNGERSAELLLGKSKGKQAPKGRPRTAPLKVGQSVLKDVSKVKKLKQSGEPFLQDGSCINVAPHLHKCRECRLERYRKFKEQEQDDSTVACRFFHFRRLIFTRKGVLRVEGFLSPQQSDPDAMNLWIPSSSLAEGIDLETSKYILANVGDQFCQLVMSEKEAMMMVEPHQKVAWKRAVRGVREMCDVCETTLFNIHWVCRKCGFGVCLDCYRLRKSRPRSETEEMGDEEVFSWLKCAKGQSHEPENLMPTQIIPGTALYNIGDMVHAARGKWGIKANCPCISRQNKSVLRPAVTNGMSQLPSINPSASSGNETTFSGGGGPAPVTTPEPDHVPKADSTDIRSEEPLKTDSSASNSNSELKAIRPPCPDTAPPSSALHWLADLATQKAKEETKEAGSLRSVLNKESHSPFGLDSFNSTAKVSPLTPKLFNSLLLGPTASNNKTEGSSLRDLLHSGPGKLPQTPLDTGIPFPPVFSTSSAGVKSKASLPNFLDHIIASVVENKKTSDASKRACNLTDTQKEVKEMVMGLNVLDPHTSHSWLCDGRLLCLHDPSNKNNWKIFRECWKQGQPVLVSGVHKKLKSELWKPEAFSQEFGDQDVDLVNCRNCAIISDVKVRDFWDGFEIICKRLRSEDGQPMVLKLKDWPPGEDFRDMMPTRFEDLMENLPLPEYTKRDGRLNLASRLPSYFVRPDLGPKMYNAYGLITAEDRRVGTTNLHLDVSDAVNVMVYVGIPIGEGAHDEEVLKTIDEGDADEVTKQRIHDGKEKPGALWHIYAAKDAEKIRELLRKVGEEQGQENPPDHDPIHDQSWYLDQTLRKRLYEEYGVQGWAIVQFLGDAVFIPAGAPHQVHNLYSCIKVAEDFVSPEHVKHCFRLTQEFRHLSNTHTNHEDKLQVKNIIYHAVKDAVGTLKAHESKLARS
# Procedure, shortened: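 SW480 cells exposed to test compound for 16 h, then total lysates protein-normalised and run on SDS-PAGE. Semi-dry transfer to PVDF, 1 h block in 5% milk. Primary antibody overnight at 4 °C in 1% milk, secondary 1 h at RT, TBST washes, α-tubulin as loading control. Rescue arms co-treated with MLN4924 (1 μM) or pomalidomide (100 μM). Test compound at 0.1 μM for the KDM3A blot and 1 μM for the KDM3B blot.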
# [5] = system: Wnt target genes in HCP-1 cells; assay: RT-qPCR of Wnt target gene expression in HCP-1; assay type: cell-based, human
# Procedure, shortened: as §1
# CRL-1790 cells = assay: CCK-8 based toxicity assay; assay type: cell-based, human
# Procedure, shortened: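 Non-malignant human colon epithelial CRL-1790 cells grown in EMEM with 10% FBS and 1% pen–strep at 37 °C and 5% CO2. Seeded at 3 × 10^3 cells/well in 96-well plates, then exposed to test compound. Viability read by CCK-8 at 48 h as OD 450 nm. TD50 derived from the dose–response.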
# KDM3B [6] = target: T2, KDM3B; assay: Western blot KDM3B degradation in HCP-1 cells; assay type: cell-based
# [7] = 0.1 μM, plus glutathione, UDPGA, PAPS, 37 °C
smiles,measurement,setting,value
"O=C1CCC(N2C(=O)c3cccc(NCCOCCOCCOCCOCCNC(=O)c4ccc(O)c5ncccc45)c3C2=O)C(=O)N1 (centres unmarked) [Compound 4, N-(14-((2-(2,6-Dioxopiperidin-3-yl)-1,3-dioxoisoindolin-4-yl)amino)-3,6,9,12-tetraoxatetradecyl)-8-hydroxyquinoline-5-carboxamide]",tumor volume and tumor weight vs IOX1 group,[1]; 3 mg kg^−1 IP vs IOX1 10 mg kg^−1,no significant change
same,CSC-derived tumor growth,"[1]; 3, 10, 35 mg kg^−1 IP, 16 days, vs vehicle",significantly inhibited
same,tumor volume and tumor weight vs IOX1 group,[1]; 10 and 35 mg kg^−1 IP vs IOX1 10 mg kg^−1,significantly decreased
same,body weight of mice,"[1]; IP, 16 days",little impact on the body weight
same,colony formation,HCP-1 cells,potently inhibited the colony formation
same,IC50,hERG potassium channel,> 30000 nM
same,"CLint Human (liver, S9)",[2]; [7],41.6 µL/min/mg
same,"t 1/2 Human (liver, S9)",[2]; [7],16.7 min
same,"clearance classification, human",[2]; CLint classification bands,moderate clearance
same,half-life at 0.1 μM,"[2]; human, s9, t 1/2 Human (liver, S9), 0.1 μM, plus glutathione, UDPGA, PAPS, 37 °C",16 min
same,"suppression of Wnt target gene expression (AXIN2, DKK1, CCND1)","[3]; SW480, 50 μM, 16-hour treatment, in most cases",≥ 50%
same,"expression of colorectal CSC signature genes (ASCL2, RNF43, ZNRF3, LGR5)","[3]; SW480, 16 hours",strongly inhibited
same,KDM3A degradation,KDM3A,potently induce KDM3A and KDM3B degradation
same,Dmax,"KDM3B [4]; SW480, read-out: Dmax KDM3B",88.5%
same,KDM3B degradation with MLN4924 co-treatment,"KDM3B [4]; SW480, MLN4924 1 μM, compound 4 1 μM",could be restored by MLN4924
same,KDM3B degradation with pomalidomide or IOX1 co-treatment,"KDM3B [4]; SW480, pomalidomide 100 μM, compound 4 1 μM",could also be suppressed by either pomalidomide or IOX1
same,KDM3B degradation (western blot),"KDM3B [4]; SW480 cells, 16 hours",degrades both KDM3A and KDM3B at nanomolar concentrations
same,DC50,"KDM3B [4]; read-out: DC50 KDMB, SW480 cells, 16 hours",173 nM
same,"suppression of Wnt target gene expression (AXIN2, DKK1, CCND1)","[5]; HCP-1, 50 μM, 16-hour treatment, in most cases",≥ 50%
same,"expression of colorectal CSC signature genes (ASCL2, RNF43, ZNRF3, LGR5)","[5]; HCP-1, 16 hours",strongly inhibited
same,cell growth of CRL-1790,"CRL-1790 cells; 60 μM, two-day treatment",not dramatically affected
same,TD50 CRL-1790,"CRL-1790 cells; CCK8 assay, 48 h post drug treatment",285.4 µM
same,KDM3B degradation,KDM3B [6],potently induce KDM3A and KDM3B degradation
